In the library only some 8.7% were active in any assay of this set; here they are far more common.
E coli WT exp: growth inhibitors of wild-type E. coli, primary screen, strain BW25113, expanded library, OD600; OD600 absorbance; growth inhibition, % at 100 µM; actives 0.15% (n = 98,000); AID 710, 2007;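 active = growth inhibition above about 50% at one test dose, limit read from the data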;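 also: growth measured after 20 h incubation at 37 °C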
Pyk2 oligo antag: antagonists of Pyk2 self-association, primary screen, Q293 cells, FERM NanoBiT luminescence, HTS; z-score (the deposit names both 25 µM and 10 µM); actives 0.83% (n = 99,000); active compounds read low; Protein-tyrosine kinase 2-beta (Homo sapiens), Q14289; AID 1347419, 2020;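 active = Z-score of -3 or lower, scaled per plate to the spread of control and sample wells; inactive = z-score above -3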;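 also: negative z-score means lost luminescence so less FERM oligomerization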
Target sequence (Q14289 whole entry, looked up): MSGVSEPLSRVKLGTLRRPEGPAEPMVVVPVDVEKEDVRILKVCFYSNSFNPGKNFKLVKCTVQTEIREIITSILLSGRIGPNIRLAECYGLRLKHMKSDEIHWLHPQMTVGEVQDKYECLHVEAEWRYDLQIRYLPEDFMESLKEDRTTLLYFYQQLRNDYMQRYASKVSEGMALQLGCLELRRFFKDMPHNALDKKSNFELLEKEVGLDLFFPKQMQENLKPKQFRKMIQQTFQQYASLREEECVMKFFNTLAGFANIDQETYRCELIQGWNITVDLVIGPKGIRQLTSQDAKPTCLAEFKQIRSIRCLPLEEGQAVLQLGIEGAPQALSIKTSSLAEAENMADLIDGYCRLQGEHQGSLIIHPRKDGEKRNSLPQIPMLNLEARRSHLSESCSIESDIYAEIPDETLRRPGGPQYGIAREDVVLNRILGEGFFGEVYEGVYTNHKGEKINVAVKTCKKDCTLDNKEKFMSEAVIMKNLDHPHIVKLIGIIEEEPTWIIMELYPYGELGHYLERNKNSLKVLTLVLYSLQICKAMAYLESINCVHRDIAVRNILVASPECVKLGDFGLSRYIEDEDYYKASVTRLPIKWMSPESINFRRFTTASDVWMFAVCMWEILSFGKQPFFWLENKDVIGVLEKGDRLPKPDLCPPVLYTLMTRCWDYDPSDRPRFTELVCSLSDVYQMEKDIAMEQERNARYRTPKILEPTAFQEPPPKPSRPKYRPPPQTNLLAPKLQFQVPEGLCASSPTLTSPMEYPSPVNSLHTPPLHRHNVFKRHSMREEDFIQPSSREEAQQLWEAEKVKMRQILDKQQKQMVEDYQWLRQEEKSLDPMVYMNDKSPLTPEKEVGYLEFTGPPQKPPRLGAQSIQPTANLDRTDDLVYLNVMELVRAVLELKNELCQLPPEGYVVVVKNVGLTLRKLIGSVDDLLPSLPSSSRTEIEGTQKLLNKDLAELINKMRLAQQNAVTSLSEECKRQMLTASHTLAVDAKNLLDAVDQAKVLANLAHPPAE
Cav3 T inh: Cav3.2 calcium influx blockers – cell-based, Fluo-4 calcium fluorescence, FDSS, MLSMR library, primary screen. Voltage-dependent T-type calcium channel subunit alpha-1H (Homo sapiens), O95180. Cav3.2-expressing cells; active compounds read low. B-score at 10 µM. actives 4% (n = 100,000);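 active = single-dose well whose peak fluorescence ratio is a statistical outlier from its plate by either plate-standardised score or position-corrected B-score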
PostGolgi ctrl: growth inhibition of yeast control strain, primary screen, counter-screen for post-Golgi transport modulator project. efflux-deficient yeast background strain, growth absorbance A615, 16 h. inhibition, % at 10 µM. actives 5% (n = 98,000). AID 738, 2007
Ecoli tolC: growth inhibitors of E. coli tolC mutant, primary screen, strain BW25113 ΔtolC::kan, 384-well; OD615; growth inhibition, % at 10 µM (by protocol); actives 2.2% (n = 65,000); AID 573, 2007;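 active = growth inhibition at or above a cutoff equal to the mean over every tested compound plus 3 SD, cut at about 60% in these data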;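 also: growth measured after 20 h incubation at 37 °C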
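Doses: one dose of 10 µM final / Material: E. coli BW25113 ΔtolC::kan, tolC deletion mutant strain / Buffer or medium: LB with kanamycin 50 µg/mL / Evaluation: percent growth inhibition / Detection: optical density read at 615 nm / Incubation: 37 °C, 20 h exposure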
PostGolgi yeast: phenotypic screen on post-Golgi transport, primary screen | post-Golgi transport phenotypic cell assay | inhibition, % at 10 µM | actives 0.9% (n = 98,000) | AID 739, 2007;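 also: yeast cells grown in 1536-well plates; yeast grown about 18 h at 30C before absorbance read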
Large screens that a line does not name were inactive. Rule as the data show it, unless noted: active = inhibition above about 30%; inactive = the rest.

CC1CC(N(C(=O)c2ccco2)c2ccccc2)c2ccccc2N1C(=O)c1ccco1 (configuration not stated)	Cav3 T inh -5.3 (no result: Ecoli tolC)
CCN(CC)S(=O)(=O)c1cccc(C(=O)Nc2cccc(C)c2)c1	none (no result: Ecoli tolC)
CCOC(=O)C1CCN(c2c(NC3CCCCCCC3)c(=O)c2=O)CC1	none (no result: Pyk2 oligo antag)
N#CC(/C(=N/S(=O)(=O)c1cccs1)c1ccccc1)c1nc2ccccc2[nH]1 (configuration not stated)	none (no result: Cav3 T inh, Ecoli tolC)
COC(=O)C1=C(C(=O)OC)[C@@H]2Nc3ccccc3[C@@]23C[C@@H](C(=O)OC)N(C(C)=O)C3=N1	none (no result: E coli WT exp, Pyk2 oligo antag, PostGolgi ctrl, Ecoli tolC, PostGolgi yeast)
C(=N\c1nc2ccccc2[nH]1)/c1cccs1	Cav3 T inh 3.1
O=C(CSCc1ccccc1)NNC(=S)Nc1cccc(Cl)c1Cl	PostGolgi ctrl 31 (no result: Ecoli tolC)
CSc1nnc(-c2sc(-c3ccccc3)nc2C)n1C	none (no result: Ecoli tolC)
CCOc1ccc(N(C(C)C(=O)N/N=C(\C)c2cccc(NC(=O)c3ccccc3)c2)S(C)(=O)=O)cc1 (configuration not stated)	Cav3 T inh -10.3 (no result: Ecoli tolC)
CC1=C(C(=O)Nc2ccccc2)C2(CCCCC2)C(C#N)=C(S)N1	none (no result: Ecoli tolC)
Cc1ccc(C(=O)Nc2nc(COc3ccccc3)cs2)s1	Ecoli tolC 79
c1ccc2oc(SCc3nc4ccccc4s3)nc2c1	Ecoli tolC 61
CCOC(=O)c1c(C)[nH]c(C)c1C(=O)CN1C(=O)NC(CC(C)C)C1=O (configuration not stated)	none
CN(CC(=O)Nc1ccccc1N1CCOCC1)S(=O)(=O)c1ccc(Cl)cc1	none (no result: Ecoli tolC)
Clc1ccc(C2=CC(c3ccco3)n3ncnc3N2)cc1 (configuration not stated)	Cav3 T inh -5.6 (no result: Ecoli tolC)
COCCN1Cc2cccc(C(=O)NC3CCCCCC3)c2C1=O	none (no result: E coli WT exp, Pyk2 oligo antag, Cav3 T inh, PostGolgi ctrl, PostGolgi yeast)
Clc1ccc(Sc2ccc(/C=N/n3cnnc3)o2)cc1	none (no result: Ecoli tolC)
COc1ccc(S(=O)(=O)Cc2ccc(C(=O)N3CCN(c4cccc(C)c4)C(C)C3)o2)cc1 (configuration not stated)	PostGolgi ctrl 46.9 (no result: Pyk2 oligo antag)
COCCn1c(SCC(=O)c2ccc(F)cc2)nnc1C(C)C	none
CCN(CCCNC(=O)C1CCC(=O)N1C(C)C)c1cccc(C)c1 (configuration not stated)	none (no result: Ecoli tolC)
COC(=O)c1ccccc1S(=O)(=O)N(CCCO)Cc1cc2c(C)ccc(C)c2[nH]c1=O	PostGolgi ctrl 36
COc1cccc(CN(C(=O)Cc2c[nH]c3ccccc23)C(C(=O)NC2CCCCC2)c2cccs2)c1 (configuration not stated)	Cav3 T inh -6.6 (no result: Ecoli tolC)
Cc1nc2ccccc2c(=O)n1NC(=O)COc1ccccc1	none (no result: E coli WT exp, PostGolgi ctrl, PostGolgi yeast)
CC(C)(C)N=Cc1cc(-c2ccccc2)sc1O	none (no result: Ecoli tolC)
CC1Cc2nc(SCC(=O)Nc3nc4ccccc4s3)n(C)c(=O)c2S1 (configuration not stated)	none (no result: Pyk2 oligo antag, Ecoli tolC)
Cc1ccccc1OC(=O)CCC(=O)OCCCC(F)(F)C(F)(F)F	none
CS(=O)(=O)N(CC(=O)NCc1ccc2c(c1)OCO2)Cc1ccccc1	none
CCCC(=O)NC(Nc1cc(C(F)(F)F)ccc1Cl)C(Cl)(Cl)Cl (configuration not stated)	none (no result: Ecoli tolC)
CC(C)(C)c1nc(SCC(=O)Nc2nc3c(s2)CCCC3)c2ccccc2n1	PostGolgi ctrl 34 (no result: Ecoli tolC)
CCOc1ccc(C2=NNC(c3cccs3)=Nc3ccc(OCC)cc32)cc1	none (no result: Pyk2 oligo antag, Cav3 T inh, Ecoli tolC)
Cc1csc(SCC(=O)Nc2nc3ccccc3s2)n1	none
Cc1ccc(S(=O)(=O)N2CCC(C(=O)N3Cc4ccccc4C3)CC2)cc1	PostGolgi ctrl 37
O=c1c2cc(Br)ccc2nc(-c2cccc(C(F)(F)F)c2)n1O	E coli WT exp 63, Cav3 T inh -7.9 (no result: Ecoli tolC)
COc1ccc(Cn2nnnc2C(C(C)C)N(Cc2ccco2)Cc2cccs2)cc1 (configuration not stated)	Cav3 T inh -3.9
COCc1cc(C)nc2sc3c(=O)oc(C)nc3c12	Ecoli tolC 66 (no result: Cav3 T inh)
CCC(C)(C(=O)NC1CCCCC1)N(Cc1cccs1)C(=O)Cc1cccs1 (configuration not stated)	Cav3 T inh -7.7 (no result: Ecoli tolC)
CC(C)(C)C(=O)Nc1ccnc(-c2cccnc2)n1	none (no result: Pyk2 oligo antag, Ecoli tolC)
CCC1S/C(=N\S(=O)(=O)c2cccs2)N(C2CCCCC2)C1=O (configuration not stated)	none (no result: Ecoli tolC)
Cn1cccc1Cc1nnc(SCC(=O)N2CCCc3ccccc32)n1-c1ccc(F)cc1	Cav3 T inh -7.9 (no result: Pyk2 oligo antag)
CC(C)Cn1c(=O)c(C(=O)NCc2ccccn2)c(O)c2ccccc21	PostGolgi ctrl 30.7
CC12CC3(C)CC(C)(C1)CC(NC(=O)N1CCCC1)(C2)C3	PostGolgi ctrl 32.0 (no result: Ecoli tolC)
COc1cc(C2C(C(=O)c3ccco3)=C(O)C(=O)N2CCc2ccccc2)ccc1O (configuration not stated)	none
O=C(Nc1ccc(Oc2ccccc2)cc1)C1CCN(c2c3c(nc4ncnn24)CCC3)CC1	Pyk2 oligo antag -3.29 (no result: Ecoli tolC)
CCn1c2ccccc2c2cc(C3C(C#N)=C(N)Oc4n[nH]c(COC)c43)ccc21 (configuration not stated)	Ecoli tolC 70.6
O=c1ccsn1Cc1ccccc1	E coli WT exp 100, Ecoli tolC 100
FC(F)(F)c1cccc(Cn2nnnc2-c2cccc(C(F)(F)F)c2)c1	none (no result: Ecoli tolC)
CCSc1nc2ccccc2n1Cc1ccccc1F	Cav3 T inh -5 (no result: E coli WT exp, PostGolgi ctrl, Ecoli tolC, PostGolgi yeast)
Cn1c(Cc2cccs2)nnc1SC/C=C/c1ccccc1	PostGolgi ctrl 52
COc1ccccc1NC(=O)CN1CCN(CC(=O)Nc2ccc(Cl)c(C(F)(F)F)c2)CC1	Cav3 T inh -11, PostGolgi ctrl 82
N#Cc1c(-c2ccccc2)c(-c2ccccc2)nn(CC(=O)NNC(=O)Nc2ccc(Cl)c(Cl)c2)c1=O	Cav3 T inh -6.5 (no result: Ecoli tolC)
O=C(NCc1cccc(C(F)(F)F)c1)C1CC2Cn3c(nc4ccccc43)C2N1Cc1ccccc1 (configuration not stated)	none (no result: E coli WT exp, Pyk2 oligo antag, PostGolgi ctrl, Ecoli tolC, PostGolgi yeast)
CCOC(=O)c1ccc(NC(=O)CN(Cc2ccc(Cl)cc2)S(C)(=O)=O)cc1	none (no result: Ecoli tolC)
O=c1[nH]c2cccc(Cl)c2n(CCNc2ncc(C(F)(F)F)cc2Cl)c1=O	none (no result: Cav3 T inh, Ecoli tolC)
Cc1ccc(S(=O)(=O)CC(=O)Nc2nc(-c3ccccc3)cs2)cc1	Cav3 T inh -7.22, PostGolgi ctrl 62.5 (no result: Ecoli tolC)
Clc1cccc(CSc2ncn(-c3ccccc3)n2)c1	none (no result: E coli WT exp, PostGolgi ctrl, Ecoli tolC, PostGolgi yeast)
CCN1CCc2c(C#N)c(N3CCOCC3)nc(NCc3ccccc3)c2C1	PostGolgi ctrl 36
N#CC1=C(N)NC(SCC(=O)O)=C(C#N)C12CCCC2	none (no result: Cav3 T inh)
O=C1c2cnc3nc(SCc4cccc(Cl)c4)nn3c2CC2c3ccccc3CCN12 (configuration not stated)	PostGolgi ctrl 42 (no result: Ecoli tolC)
CCN(C(=O)Cc1c(C(=O)O)[nH]c2ccccc12)c1cc(OC)ccc1OC	none (no result: Cav3 T inh)
CC(NC(=O)CCCN1C(=O)c2ccccc2C1=O)c1ccc2c(c1)CCCC2 (configuration not stated)	Cav3 T inh -4.2 (no result: Ecoli tolC)
CCCCn1nc(NC(=O)c2cccs2)c2cc3ccccc3nc21	Pyk2 oligo antag -3.1, Cav3 T inh -4, Ecoli tolC 91

Screening results deposited in PubChem by several laboratories.
